# Test results taken from ChEMBL document CHEMBL1146203, “Acridone-based inhibitors of inosine 5'-monophosphate dehydrogenase: discovery and SAR leading to the identification of N-(2-(6-(4-ethylpiperazin-1-yl)pyridin-3-yl)propan-2-yl)-2- fluoro-9-oxo-9,10-dihydroacridine-3-carboxamide (BMS-566419)” (J Med Chem, 2007).
# Calls of active or inactive are those of the source. The calls are words filed in the database; no cut-off is given here.
# What was measured:
# CCRF-CEM = assay: Inhibition of CEM cell proliferation; format: functional, cell-based; settings: Homo sapiens
# In short: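 Human CEM T-lymphoblasts grown in RPMI 1640 with 10% heat-inactivated FBS and penicillin/streptomycin. Seeded at 3000 cells/well with 0.5% DMSO; compounds tested in triplicate from 10 µM top concentration in 3-fold dilutions.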
# [1] = target: Inosine-5'-monophosphate dehydrogenase 2 (Homo sapiens, UniProt P12268); assay: Inhibition of human IMPDH2
# PBMC = assay: Inhibition of T cell proliferation in PBMC cells; format: functional, cell-based; settings: Homo sapiens
# In short: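 Human PBMCs isolated from heparinized whole blood by density gradient and plated at 5 × 10^4 cells/well in RPMI 1640 with 10% FBS. Stimulated with anti-CD3 OKT3 (200 ng/mL) plus soluble anti-CD28 (1 µg/mL). Compounds tested in triplicate from 3.3 µM in 3-fold dilutions with 0.5% DMSO for 72 h.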
# Serum = assay: Protein binding in serum; format: ADME, cell-free; settings: human
# Cytochrome P450 3A4 = Cytochrome P450 3A4 (Homo sapiens, UniProt P08684); assay: Inhibition of CYP3A4; format: ADME
# Cytochrome P450 3A4, sequence (P08684 whole entry): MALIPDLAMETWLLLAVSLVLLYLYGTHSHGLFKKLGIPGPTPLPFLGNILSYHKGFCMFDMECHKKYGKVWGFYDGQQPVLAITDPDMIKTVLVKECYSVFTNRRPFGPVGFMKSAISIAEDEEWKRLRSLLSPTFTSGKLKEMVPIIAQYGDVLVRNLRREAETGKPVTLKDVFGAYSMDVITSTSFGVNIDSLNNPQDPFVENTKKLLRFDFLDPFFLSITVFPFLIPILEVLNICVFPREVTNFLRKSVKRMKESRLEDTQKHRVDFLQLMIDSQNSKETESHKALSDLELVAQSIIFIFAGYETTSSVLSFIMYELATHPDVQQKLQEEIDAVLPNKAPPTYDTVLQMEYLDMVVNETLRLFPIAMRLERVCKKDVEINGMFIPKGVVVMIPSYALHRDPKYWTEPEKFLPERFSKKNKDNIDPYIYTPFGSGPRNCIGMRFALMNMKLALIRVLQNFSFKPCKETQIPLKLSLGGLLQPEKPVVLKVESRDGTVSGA
# In short: (§1)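 Inhibition measured against isolated CYP enzymes.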
# [2] = Lipophilicity, log P of the compound; format: physicochemical; settings: octanol/water
# [3] = Permeability across Caco-2 cells; format: ADME, cell-based; settings: human, read-out: permeability
# [4] = Cmax in rat at 10 mg/kg, po; format: ADME, organism-based; design: dose 10 mg/kg, route oral; settings: in vivo
# In short: (§2)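 Rat and cynomolgus monkey PK: oral dose 10 mg/kg and iv dose 2 mg/kg; oral vehicle 60% PEG400/40% HCl at pH 3. Cmax, Tmax and AUC taken from the oral arm; T1/2, MRT, Cl and Vss from the iv arm; Fpo calculated. Values are the mean ± SD of three animals.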
# [5] = Cmax in cynomolgus monkey at 10 mg/kg, po; format: ADME, organism-based, Macaca fascicularis; design: dose 10 mg/kg, route oral; settings: in vivo; in short: as §2
# Rattus norvegicus [6] = assay: Tmax in rat at 10 mg/kg, po; format: ADME, organism-based; design: dose 10 mg/kg, route oral; settings: in vivo; in short: as §2
# [7] = AUC in rat at 10 mg/kg, po; format: ADME, organism-based; design: dose 10 mg/kg, route oral; settings: plasma; in short: as §2
# [8] = AUC in cynomolgus monkey at 10 mg/kg, po; format: ADME, organism-based, Macaca fascicularis; design: dose 10 mg/kg, route oral; settings: plasma; in short: as §2
# [9] = Half life in rat at 2 mg/kg, iv; format: ADME, organism-based; design: dose 2 mg/kg, route intravenous; settings: in vivo; in short: as §2
# [10] = Half life in cynomolgus monkey at 2 mg/kg, iv; format: ADME, organism-based, Macaca fascicularis; design: dose 2 mg/kg, route intravenous; settings: in vivo; in short: as §2
# [11] = Mean residence time in rat at 2 mg/kg, iv; format: ADME, organism-based; design: dose 2 mg/kg, route intravenous; settings: in vivo; in short: as §2
# [12] = Mean residence time in cynomolgus monkey at 2 mg/kg, iv; format: ADME, organism-based, Macaca fascicularis; design: dose 2 mg/kg, route intravenous; settings: in vivo; in short: as §2
# [13] = Volume of distribution at steady state in rat at 2 mg/kg, iv; format: ADME, organism-based; design: dose 2 mg/kg, route intravenous; settings: in vivo, read-out: Vdss; in short: as §2
# [14] = Volume of distribution at steady state in cynomolgus monkey at 2 mg/kg, iv; format: ADME, organism-based, Macaca fascicularis; design: dose 2 mg/kg, route intravenous; settings: in vivo, read-out: Vdss; in short: as §2
# [15] = Bioavailability in rat at 10 mg/kg, po; format: ADME, organism-based; settings: in vivo; in short: as §2
# Rattus norvegicus [16] = assay: Efficacy against Freund's complete adjuvant-induced arthritis in Lewis rat assessed as inhibition of paw swelling at 10 mg/kg, po after 21 days; format: functional, organism-based; design: dose 10 mg/kg
# In short: (§3)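 Male Lewis rats; arthritis induced by subcutaneous Freund's complete adjuvant at the tail base. Oral dosing once daily for 21 days from day 0, in 60% PEG400/40% 0.01 N HCl vehicle; 8 rats per group. Hind paw volume was measured by plethysmometry at baseline and over three weeks, and the increase above baseline was calculated. Groups were compared with vehicle by Student's t test.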
# Rattus norvegicus [17] = assay: Efficacy against Freund's complete adjuvant-induced arthritis in Lewis rat assessed as inhibition of paw swelling at 25 mg/kg, po after 21 days; format: functional, organism-based; design: dose 25 mg/kg; in short: as §3
# Rattus norvegicus [18] = assay: Efficacy against Freund's complete adjuvant-induced arthritis in Lewis rat assessed as inhibition of paw swelling at 50 mg/kg, po after 21 days; format: functional, organism-based; design: dose 50 mg/kg; in short: as §3
# [19] = Clearance in rats at 2 mg/kg, iv; format: ADME, organism-based; design: dose 2 mg/kg, route intravenous; settings: rat, in vivo; in short: as §2
# [20] = Clearance in cynomolgus monkey at 2 mg/kg, iv; format: ADME, organism-based, Macaca fascicularis; design: dose 2 mg/kg, route intravenous; settings: in vivo; in short: as §2
# Cytochrome P450 2C9 = Cytochrome P450 2C9 (Homo sapiens, UniProt P11712); assay: Inhibition of CYP2C9; format: ADME; in short: as §1
# Cytochrome P450 2C9, sequence (P11712 whole entry): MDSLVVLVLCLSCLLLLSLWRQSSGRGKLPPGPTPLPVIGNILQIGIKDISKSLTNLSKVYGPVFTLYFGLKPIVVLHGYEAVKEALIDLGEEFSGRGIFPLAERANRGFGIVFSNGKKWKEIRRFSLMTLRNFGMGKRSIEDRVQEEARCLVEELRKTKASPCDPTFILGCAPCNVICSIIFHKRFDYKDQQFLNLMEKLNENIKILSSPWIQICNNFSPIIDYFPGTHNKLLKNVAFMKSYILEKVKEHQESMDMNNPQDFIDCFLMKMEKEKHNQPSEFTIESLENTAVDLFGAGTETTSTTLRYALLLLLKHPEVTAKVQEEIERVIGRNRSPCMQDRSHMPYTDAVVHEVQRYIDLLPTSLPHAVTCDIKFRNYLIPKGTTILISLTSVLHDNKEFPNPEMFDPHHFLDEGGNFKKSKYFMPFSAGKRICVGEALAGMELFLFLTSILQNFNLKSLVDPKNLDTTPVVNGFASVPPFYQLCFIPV
# Cytochrome P450 1A2 = target: T1, Cytochrome P450 1A2 (Homo sapiens, UniProt P05177); assay: Inhibition of CYP1A2; format: ADME; in short: as §1
# T1 sequence (P05177 whole entry): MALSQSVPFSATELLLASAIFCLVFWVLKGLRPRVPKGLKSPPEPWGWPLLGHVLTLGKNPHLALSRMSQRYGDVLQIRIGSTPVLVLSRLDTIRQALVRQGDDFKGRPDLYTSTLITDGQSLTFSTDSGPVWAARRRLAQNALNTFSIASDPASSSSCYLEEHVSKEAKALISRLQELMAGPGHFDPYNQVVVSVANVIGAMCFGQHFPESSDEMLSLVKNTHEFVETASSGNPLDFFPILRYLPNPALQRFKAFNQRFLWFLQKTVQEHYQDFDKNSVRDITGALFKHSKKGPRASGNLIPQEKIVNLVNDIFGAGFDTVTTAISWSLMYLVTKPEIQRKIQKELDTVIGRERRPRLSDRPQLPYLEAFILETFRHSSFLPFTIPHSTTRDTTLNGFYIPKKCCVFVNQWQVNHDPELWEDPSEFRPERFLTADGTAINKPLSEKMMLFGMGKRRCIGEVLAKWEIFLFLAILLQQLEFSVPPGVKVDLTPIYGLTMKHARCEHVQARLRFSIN
# Cytochrome P450 2D6 = Cytochrome P450 2D6 (Homo sapiens, UniProt P10635); assay: Inhibition of CYP2D6; format: ADME; in short: as §1
# Cytochrome P450 2D6, sequence (P10635 whole entry): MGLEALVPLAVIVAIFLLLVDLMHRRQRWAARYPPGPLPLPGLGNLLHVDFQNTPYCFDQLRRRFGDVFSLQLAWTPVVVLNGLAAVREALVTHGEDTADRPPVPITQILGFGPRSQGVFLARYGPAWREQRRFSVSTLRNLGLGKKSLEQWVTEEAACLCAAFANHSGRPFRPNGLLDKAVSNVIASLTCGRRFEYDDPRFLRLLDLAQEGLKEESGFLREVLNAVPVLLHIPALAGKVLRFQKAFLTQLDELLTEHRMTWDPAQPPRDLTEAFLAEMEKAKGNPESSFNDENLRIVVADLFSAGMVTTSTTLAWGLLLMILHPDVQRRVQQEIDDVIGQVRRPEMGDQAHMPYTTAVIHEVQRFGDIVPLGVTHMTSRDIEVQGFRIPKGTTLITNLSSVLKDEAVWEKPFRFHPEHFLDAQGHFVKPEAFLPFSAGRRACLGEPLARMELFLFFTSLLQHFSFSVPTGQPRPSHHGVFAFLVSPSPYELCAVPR
# Cytochrome P450 2C19 = Cytochrome P450 2C19 (Homo sapiens, UniProt P33261); assay: Inhibition of CYP2C19; format: ADME; in short: as §1
# Cytochrome P450 2C19, sequence (P33261 whole entry): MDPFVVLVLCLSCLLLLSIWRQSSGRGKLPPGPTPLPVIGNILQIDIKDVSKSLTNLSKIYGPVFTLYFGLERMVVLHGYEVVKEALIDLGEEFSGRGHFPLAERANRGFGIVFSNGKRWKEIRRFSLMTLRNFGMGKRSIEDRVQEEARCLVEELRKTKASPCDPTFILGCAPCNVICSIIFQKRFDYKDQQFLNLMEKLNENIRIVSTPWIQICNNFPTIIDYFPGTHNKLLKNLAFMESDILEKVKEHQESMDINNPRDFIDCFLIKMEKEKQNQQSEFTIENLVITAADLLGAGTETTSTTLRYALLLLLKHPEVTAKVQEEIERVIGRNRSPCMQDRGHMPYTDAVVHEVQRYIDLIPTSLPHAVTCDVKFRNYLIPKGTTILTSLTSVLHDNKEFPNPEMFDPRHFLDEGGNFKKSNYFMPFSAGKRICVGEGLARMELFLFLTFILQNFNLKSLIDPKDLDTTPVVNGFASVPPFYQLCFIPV
# [21] = Bioavailability in cynomolgus monkey at 10 mg/kg, po; settings: in vivo
compound,measurement,setting,value
CN(C)CCOc1ccc(C(C)(C)NC(=O)c2cc3[nH]c4ccccc4c(=O)c3cc2F)cc1,IC50,CCRF-CEM,560 nM
same,IC50,[1],20 nM
same,IC50,PBMC,210 nM
CN(C)c1cc(C(C)(C)NC(=O)c2cc3[nH]c4ccccc4c(=O)c3cc2F)ccn1,IC50,CCRF-CEM,640 nM
same,IC50,[1],14 nM
same,IC50,PBMC,220 nM
CC(C)(NC(=O)c1cc2[nH]c3ccccc3c(=O)c2cc1F)c1cccc(S(C)(=O)=O)c1,IC50,CCRF-CEM,580 nM
same,IC50,[1],12 nM
same,IC50,PBMC,280 nM
CN(C)c1ccc(C(C)(C)NC(=O)c2cc3[nH]c4ccccc4c(=O)c3cc2F)cn1,IC50,CCRF-CEM,850 nM
same,IC50,[1],22 nM
same,IC50,PBMC,340 nM
CCN1CCN(c2ccc(C(C)(C)NC(=O)c3cc4[nH]c5ccccc5c(=O)c4cc3F)cn2)CC1,IC50,CCRF-CEM,770 nM
same,IC50,[1],17 nM
same,IC50,PBMC,220 nM
same,Activity,Serum,92%
same,IC50,Cytochrome P450 3A4,13000 nM
same,logP,[2],2.5
same,Papp,[3],32 ×10⁻⁶ cm/s
same,Cmax,[4],0.41 µM
same,Cmax,[5],26 µM
same,Tmax,Rattus norvegicus [6],4 h
same,AUC,[7],5.2 µM·h
same,AUC,[8],102 µM·h
same,half-life,[9],3.6 h
same,half-life,[10],4 h
same,MRT,[11],4.4 h
same,MRT,[12],5.5 h
same,Vd,[13],7.4 L/kg
same,Vd,[14],1.1 L/kg
same,bioavailability,[15],43%
same,Activity,Rattus norvegicus [16],Active
same,Activity,Rattus norvegicus [17],Active
same,Activity,Rattus norvegicus [18],Active
same,clearance,[19],29 mL/min/kg
same,clearance,[20],3.4 mL/min/kg
same,IC50,Cytochrome P450 2C9,> 20000 nM
same,IC50,Cytochrome P450 1A2,> 20000 nM
same,IC50,Cytochrome P450 2D6,> 20000 nM
same,IC50,Cytochrome P450 2C19,19000 nM
same,bioavailability,[21],88%
Cc1ccc(C(C)(C)NC(=O)c2cc3[nH]c4ccccc4c(=O)c3cc2F)cn1,IC50,CCRF-CEM,750 nM
same,IC50,[1],23 nM
same,IC50,PBMC,270 nM
CC(C)(C)NC(=O)c1ccc2c(=O)c3ccccc3[nH]c2c1,IC50,CCRF-CEM,3300 nM
same,IC50,[1],59 nM
CC(C)(NC(=O)c1ccc2c(=O)c3ccccc3[nH]c2c1)c1ccncc1,IC50,CCRF-CEM,2300 nM
same,IC50,[1],53 nM
same,IC50,PBMC,630 nM
O=C(NCc1ccccc1)c1ccc2c(=O)c3ccccc3[nH]c2c1,IC50,[1],2200 nM
COc1cc(C(C)(C)NC(=O)c2cc3[nH]c4ccccc4c(=O)c3cc2F)cnc1N1CCOCC1,IC50,CCRF-CEM,810 nM
same,IC50,[1],20 nM
same,IC50,PBMC,320 nM
CC(C)(NC(=O)c1cc2[nH]c3ccccc3c(=O)c2cc1F)c1ccc(S(C)(=O)=O)cc1,IC50,CCRF-CEM,480 nM
same,IC50,[1],12 nM
same,IC50,PBMC,170 nM
CC(C)(NC(=O)c1ccc2c(=O)c3ccccc3[nH]c2c1)c1ccccn1,IC50,CCRF-CEM,2200 nM
same,IC50,[1],53 nM
C[C@H](NC(=O)c1ccc2c(=O)c3ccccc3[nH]c2c1)c1ccccc1,IC50,[1],431 nM
